# PMI activator = phosphomannose isomerase (human) activation. P34949. purified human PMI, coupled resazurin fluorescence, 20 min; stronger effect = higher value; 1 = vehicle control, 0 substrate-free wells. activation factor at 20 µM. 190,000 tested, 0.005% active. AID 1214;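 active = activation factor of 2 or more at 20 µM, relative to plate controls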
# Rad51 HR inh = Rad51 (human) homologous recombination inhibition; AID 1385; inhibition, % at 10 µM; 200,000 tested, 0.085% active; Q06609; hRad51 DNA strand exchange, fluorescence dequenching;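 active = inhibition above 40% at the single screening dose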;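 also: 0% = DMSO control wells and 100% = blanks with heterologous ssDNA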
# Target sequence (Q06609 whole entry, looked up): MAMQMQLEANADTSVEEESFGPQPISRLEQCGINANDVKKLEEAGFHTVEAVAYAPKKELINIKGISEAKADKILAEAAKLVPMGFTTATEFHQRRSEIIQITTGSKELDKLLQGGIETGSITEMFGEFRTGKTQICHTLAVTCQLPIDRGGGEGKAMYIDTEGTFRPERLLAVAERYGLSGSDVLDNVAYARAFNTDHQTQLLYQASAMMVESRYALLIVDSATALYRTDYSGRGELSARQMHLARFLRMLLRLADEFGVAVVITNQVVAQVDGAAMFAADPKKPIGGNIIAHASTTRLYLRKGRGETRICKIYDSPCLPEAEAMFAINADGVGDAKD
#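 material = hRad51 filaments on single-stranded DNA | timing = filaments 15 min 37 °C, then compound 30 min | signal = FRET fluorescence dequenching, excitation 485 nm, emission 520 nm | benchmarks = control wells and blank wells on each plate | evaluation = percent inhibition relative to plate controls and blanks | compound = 10 µM final, single point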
# m-calpain inh = inhibitors of pig calpain II; purified calpain II, fluorogenic peptide substrate, 30 min; inhibition, % at 16 µM; 220,000 tested, 0.37% active; AID 1236;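 active = inhibition above about 50%, limit read from the data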
# WT yeast gro inh = growth inhibition of WT yeast, mitochondrial fusion screen; mitochondrial fusion phenotypic screen, WT strain; inhibition, % at 10 µM; 190,000 tested, 2.1% active; AID 1362; in the data active = inhibition above about 58%; tested in S. cerevisiae
# L major viab = reduces viability of Leishmania major promastigotes; 200,000 tested, 9% active; inhibition, % at 10 µM; resazurin fluorescence viability; AID 1063; in the data active = inhibition above about 50%;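 also: promastigotes grown with compound for 44 hours at 28 °C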
# PMI act satM6P = activators of human phosphomannose isomerase at near-saturating mannose 6-phosphate. activation factor at 20 µM. 190,000 tested, 0.34% active. coupled PMI enzyme assay, resazurin fluorescence, 20 min; stronger effect = higher value; 1 = untreated enzyme, 0 = substrate-free blank;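 active = activation factor of 2 or more at 20 µM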
#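 Test system – human PMI in coupled enzyme assay · Timing – 20 min incubation at room temperature · Detection – Diaphorase-driven resazurin-to-resorufin fluorescence, excitation 544, emission 590 nm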
# * marks the source's active call; other numbers are inactive results; · = no result given. Rows were chosen to be rich in hits. Some 9.8% of all compounds tested hit in one or more screens of this group.
SMILES,PMI activator,Rad51 HR inh,m-calpain inh,WT yeast gro inh,L major viab,PMI act satM6P
Cc1ccsc1CNC(=O)c1c(-c2ccccc2)noc1C,·,-11,-12,·,·,·
NC(=O)C1CCCN(Cc2ccc(Cl)cc2)C1 (stereo not drawn),1,1,9,-8,79*,1
NC(=O)N/N=C/c1cccc(OCc2ccc(F)cc2)c1,1,-24,-15,-2,8,1
Cc1ccc(N(C(=O)c2ccccc2Cl)C2=NC(C)CS2)c(C)c1 (stereo not drawn),0.8,3,14,72*,94*,0.9
CSc1ccccc1NC(=O)c1cccs1,0.9,0,-22,-19,5,0.9
Cc1ccc(CNC(=O)CCC2CCCN(C(=O)c3ccc4c(c3)OCO4)C2)o1 (stereo not drawn),1,-6,2,-10,-3,0.9
CC1=CC(C)(C)N2C(=O)C3(N=C(N)NC(Nc4ccccc4)=N3)c3cc(C)cc1c32 (stereo not drawn),0.9,14,-35,8,96*,1
O=C(c1ccccc1)N1CCN(Cc2ccccc2Br)CC1,0.9,-2,16,14,3,1
Cc1ccc(S(=O)(=O)N(C(=O)c2ccncc2)c2ccc(OC(=O)c3ccncc3)c3ccccc23)c(C)c1,1,11,18,19,98*,1.4
COc1ccc(-c2nnc(NC(=O)c3ccc(S(=O)(=O)N4CCc5ccccc5C4)cc3)o2)cc1,1,·,-128,-10,99*,1
CCOc1cccc(OCCOc2ccccc2[N+](=O)[O-])c1,1,5,9,-2,13,1.1
CC(=O)N1CCC(O)(c2cccc(C(F)(F)F)c2)CC1,1,-1,-4,96*,-5,1
Cn1c(O)c(N=Nc2nc(-c3ccccc3)cs2)c2ccccc21,0.9,-28,-25,7,66*,0.7
CCOC(=O)C(Oc1ccc2c(-c3ccccc3)cc(=O)oc2c1)c1ccccc1 (stereo not drawn),0.9,12,24,12,78*,1
C=CCn1c(=N)n(CC(=O)c2ccc(Br)s2)c2ccccc21,1.1,3,10,21,97*,1
NC(=O)CSc1nc2c(sc3ccccc32)c(=O)n1CCCC(=O)NCC1CCCO1 (stereo not drawn),·,24,2,·,·,·
COc1ccc(-n2cc(C(=O)Nc3cc([N+](=O)[O-])ccc3OC)c3ccccc3c2=O)cc1,1,6,-43,17,77*,1
Cc1ccc(C2CC(c3cccs3)=NN2C(=O)c2ccc(Br)o2)cc1 (stereo not drawn),1,·,-33,64*,26,1.1
COc1cc2c3c(c1)/C(=C1/SC(NC(C)=O)=NC1=O)C(=O)N3C(C)(C)C=C2C,0.9,-4,5,19,-7,1
COc1cccc(CC2(CO)CCCN(Cc3ccc4c(c3)OCCO4)C2)c1 (stereo not drawn),0.9,-8,-1,2,53*,0.9
Cc1ccc(/C=N/Nc2cn[nH]c(=O)n2)o1,1,-2,-18,6,-6,0.9
CC1(C)CC(NCc2ccc3c(c2)OCO3)CCO1 (stereo not drawn),1.1,-1,-1,8,84*,1
CN(c1cccc(Cl)c1)S(=O)(=O)c1cccc(C(=O)Nc2ccc3c(c2)CCC3)c1,0.7,10,13,-21,95*,0.9
Cc1ccccc1OCCN1CCC(Cc2ccccc2)CC1,1.1,9,16,37,82*,1.2
CC1Oc2ccccc2C=C1/C=N/NC(=O)c1ccccc1 (stereo not drawn),0.9,·,-179,8,17,1
SMILES,PMI activator,Rad51 HR inh,m-calpain inh,WT yeast gro inh,L major viab,PMI act satM6P
COc1cc(NC(=O)C2=C(N3CCOCC3)/C(=C\c3ccc(Cl)cc3Cl)CC2)cc(OC)c1OC,0.8,3,-29,11,97*,0.8
COCCNC(=O)CN(Cc1cccs1)C(=O)CCC(=O)Nc1nccs1,1.1,-15,-32,-1,-3,1.1
Cc1ccc(Nc2nnc(SCc3nc4ccccc4c(=O)[nH]3)s2)cc1,1,4,2,-2,3,1
CCc1ccc(-c2nn(-c3ccccc3)cc2C2SCC(=O)N2Cc2ccco2)cc1 (stereo not drawn),0.7,·,-3,·,98*,0.8
OCCC1CN(Cc2nc(-c3ccccc3)cs2)CCN1CCc1ccccc1 (stereo not drawn),0.9,1,-3,36,87*,1
O=C(O)c1ccccc1C(=O)NCCc1ccc(Cl)cc1,1.3,-22,2,-2,2,1.1
CN(C)CCCOC(=O)c1sc2ccccc2c1Cl,0.9,-6,-34,10,59*,0.9
COc1ccc(C(=O)N(Cc2nc(-c3ccc(C)cc3)no2)C2CCCCC2)cc1OC,0.8,-6,45,65*,10,0.9
O=C(CN1C(=O)CC(c2ccccc2)S(=O)(=O)c2ccccc21)N1CCCC1 (stereo not drawn),1.1,7,-14,-1,-7,1
CCOC(=O)COc1ccccc1/C=C\[N+](=O)[O-],0.9,·,3,69*,100*,1
CCCC(=O)Nc1ccccc1NC(=O)c1ccc(OC(C)=O)cc1,1,8,-17,-37,-5,1.1
Cc1cccc(-c2n[nH]c(=S)n2Cc2ccccc2)c1,1,-4,20,72*,-8,1
CC(C)N1CCC(N2CCN(Cc3ccc(-c4ccccc4Cl)o3)CC2CCO)CC1 (stereo not drawn),·,-3,-13,4,89*,·
CC(C)=CCN1CCN(Cc2cn[nH]c2C2CCCCC2)CC1CCO (stereo not drawn),0.9,·,3,-3,-3,1
COC(=O)CC1C(=O)NCCN1C(=O)CSc1nc2cc(Cl)ccc2o1 (stereo not drawn),1.1,-5,3,-3,-3,1.1
O=C(CSc1ncccn1)NC(=O)c1ccccc1,1.1,4,-23,-6,1,1.1
O=C(O)CCC(=O)N(Cc1ccco1)C1CC(=O)N(c2ccccc2)C1=O (stereo not drawn),·,11,-21,·,·,·
COc1ccc(CCNC(=O)CSc2ccc(-c3ccncc3)nn2)cc1,1,29,-19,0,-3,1
CN(C(=O)Cn1cc(C(F)(F)F)ccc1=O)c1c(N)n(Cc2ccccc2)c(=O)[nH]c1=O,·,-2,12,·,·,·
C=CCNc1nc(Nc2ccc([N+](=O)[O-])cc2)nc(N2CCCC2)n1,0.8,17,-11,25,81*,0.8
O=C(Nc1cccc(C(=O)O)c1)/C(=C\c1ccccc1)NC(=O)c1cccc2ccccc12,1,·,-28,-4,-1,1
COc1ccc(/C=N/N(Cc2ccccc2)c2ccccc2)cc1O,0.8,-33,-15,83*,3,0.8
O=c1[nH]nc(N2CCOCC2)c(=O)[nH]1,·,10,-11,·,·,·
Cc1cccc2cc(C3CC(c4cccs4)=NN3C(=O)CCC(=O)O)c(Cl)nc12 (stereo not drawn),0.8,·,-34,-13,1,0.9

# Bioassay records (PubChem)
